Publication PMC11770135 (Journal of Pesticide Science, 2024)

Assays:
[1] = system: respiratory complexes I, III, and IV (NADH oxidase activity); assay: NADH oxidase activity; format: biochemical, housefly (Musca domestica); conditions: housefly mitochondria; compound added during NADH oxidation at final 40 nM
Method in brief: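 Housefly crude mitochondria were prepared by homogenizing in 250 mM sucrose, 5.0 mM EDTA, 10 mM Tris-HCl (pH 7.5), then differential centrifugation, and permeabilized by freeze-thawing. Protein was 30 µg/mL in 150 mM KCl, 2.5 mM MgCl₂, 30 mM KPi (pH 7.4) at 30°C. The reaction was started with 150 µM NADH, and NADH oxidation was followed at 340 nm.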

[2] = biological target: T1, Qi site of complex III (Lucilia sericata, UniProt A7DT80); assay: MS-based competition binding, Qi site; set-up: species or system green bottle fly (Lucilia sericata); conditions: reporter ligand FloMet 15 nM; two independent experiments
T1 sequence (A7DT80 1-378): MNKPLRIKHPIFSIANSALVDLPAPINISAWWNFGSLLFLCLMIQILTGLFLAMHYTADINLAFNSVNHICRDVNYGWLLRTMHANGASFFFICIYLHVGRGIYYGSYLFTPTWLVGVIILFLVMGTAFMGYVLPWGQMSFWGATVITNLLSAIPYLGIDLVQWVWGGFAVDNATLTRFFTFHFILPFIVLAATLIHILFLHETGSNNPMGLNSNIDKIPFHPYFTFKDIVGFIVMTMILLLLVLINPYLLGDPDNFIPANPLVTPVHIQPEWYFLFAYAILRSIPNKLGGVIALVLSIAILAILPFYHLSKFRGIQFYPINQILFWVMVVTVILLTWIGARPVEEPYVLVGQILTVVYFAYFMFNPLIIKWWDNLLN
Method in brief: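 20–40 µg particles were incubated with reporter and competitor for 1 hr at room temperature in 50 mM Tris-HCl, 120 mM NaCl, 0.1 mM EDTA (pH 7.4) with bacitracin and undecyl maltoside. Bound ligand was filtered, acetonitrile-extracted and quantified by LC-ESI-MS/MS. Ki came from a one-site LogKi fit.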

[3] = system: cytochrome b hemes of complex III; assay: Reduction of cytochrome b hemes in housefly mitochondria; format: biochemical, housefly (Musca domestica); conditions: myxothiazol 8 µM with FloMet 5 µM or antimycin A 2 µM
Method in brief: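 Housefly mitochondria at 0.8 mg/mL were held in 150 mM KCl, 2.5 mM MgCl₂, 1 µM rotenone, 0.2 µM SF6847, 2.0 mM KCN and 30 mM KPi (pH 7.4) at 30°C, and equilibrated with inhibitor(s) for 4 min. Reduction was started with succinate and recorded in dual-wavelength mode. Full reduction was set with excess sodium dithionite.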

Row | Structure (SMILES) | inhibition of NADH oxidase activity [1] | displacement of FloMet bound to the Qi site [2] | effect on reduction of cytochrome b hemes, in combination with myxothiazol [3]
1 | CCc1nc2cc(C)c(Oc3ccc(OC(F)(F)F)cc3)cc2c(OC(=O)OC)c1C [FLO, 2-ethyl-3,7-dimethyl-6-[4-(trifluoromethoxy)phenoxy]quinolin-4-yl methyl carbonate] | almost no inhibition | – | –
2 | CCCCCC[C@H]1C(=O)O[C@H](C)[C@H](NC(=O)c2cccc(NC=O)c2O)C(=O)O[C@@H](C)[C@@H]1OC(=O)CC(C)C [antimycin A] | – | displaced FloMet at low nano molar range | suppression of the reduction of b hemes
